The list is not random: actives were taken first. Their share in the collection is about 1.4%.
Thrombin inh: inhibitors of human thrombin; alpha-thrombin, Boc-VPR-AMC fluorogenic substrate cleavage; inhibition, % at 5 µM; 220,000 tested, 0.26% active;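 active = inhibition at or above 40%; inactive = inhibition below 40%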;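 note: 0% = enzyme with no compound and 100% = wells without enzyme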
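System – human alpha-thrombin protein · Reagent – Boc-VPR-AMC substrate, 15 µM final · Compound – 5 µM single dose in 0.2% DMSO · Schedule – reaction at room temperature · Technique – AMC fluorescence at 355 nm excitation and 460 nm emission · Read-out basis – % inhibition relative to enzyme controls and enzyme-free blanks · Control set – no-compound enzyme wells and no-enzyme blanks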
KLK5 inh: blocks human kallikrein 5 protease activity | recombinant hK5, fluorogenic AMC substrate cleavage | 210,000 tested, 0.59% active | Q9Y337 | inhibition, % at 5 µM | AID 873;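 active = inhibition of 40% or more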;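 note: 0% = enzyme controls without compound and 100% = no-enzyme blanks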
FXIa inh: blocks human coagulation factor XIa protease activity; inhibition, % at 5 µM; 220,000 tested, 0.14% active; purified FXIa, Boc-Glu-Ala-Arg-AMC fluorogenic substrate; P03951;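 active = inhibition of at least 40%; inactive = inhibition below 40%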;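 note: fluorescence of freed AMC excited at 355 nm; 0% = enzyme without compound and 100% = no enzyme blank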
m-calpain inh: blocks pig calpain II enzyme activity | purified calpain II, fluorogenic peptide substrate, 30 min | inhibition, % at 16 µM | 220,000 tested, 0.37% active | AID 1236;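 active = inhibition above about 50%, limit read from the data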
FXIIa inh: inhibitors of human coagulation factor XIIa. P00748. purified FXIIa, Boc-QGR-AMC fluorogenic substrate, 2 h. inhibition, % at 5 µM. 220,000 tested, 0.3% active. AID 800; in the data active = inhibition above about 40%;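 note: 0% = enzyme with no compound and 100% = blank without enzyme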
Target sequence (P00748 20-372 limits assumed): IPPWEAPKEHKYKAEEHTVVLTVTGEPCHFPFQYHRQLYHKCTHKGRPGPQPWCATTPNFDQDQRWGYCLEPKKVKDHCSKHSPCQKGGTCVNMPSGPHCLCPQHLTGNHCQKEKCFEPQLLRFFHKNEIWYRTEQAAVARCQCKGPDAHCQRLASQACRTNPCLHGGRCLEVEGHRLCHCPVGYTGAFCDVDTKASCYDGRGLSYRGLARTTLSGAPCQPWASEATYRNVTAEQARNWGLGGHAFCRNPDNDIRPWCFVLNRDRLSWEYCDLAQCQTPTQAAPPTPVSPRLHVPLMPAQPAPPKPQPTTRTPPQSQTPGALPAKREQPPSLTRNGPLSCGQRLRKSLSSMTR
Target sequence (P00748 373-615 limits assumed): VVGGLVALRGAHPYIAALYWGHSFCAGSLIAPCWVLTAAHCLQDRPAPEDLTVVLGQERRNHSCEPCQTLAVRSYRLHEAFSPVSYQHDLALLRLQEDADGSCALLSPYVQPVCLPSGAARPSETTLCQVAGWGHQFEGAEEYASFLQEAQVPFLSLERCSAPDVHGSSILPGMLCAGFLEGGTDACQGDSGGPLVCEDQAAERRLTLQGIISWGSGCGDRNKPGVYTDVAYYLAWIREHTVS
An asterisk follows results filed as active; . = not tested or not shown.

SMILES | Thrombin inh | KLK5 inh | FXIa inh | m-calpain inh | FXIIa inh
FC(F)C(F)(F)C(F)(F)C(F)(F)c1cc(-c2ccccc2)n[nH]1 | 1 | -11 | 50* | 40 | 50*
Cc1cccc(NC(=O)CN2C(=O)N/C(=C/c3cc(C)n(-c4cccnc4)c3C)C2=O)c1 | 2 | -21 | 4 | 51* | -1
O=C(Nc1sc2c(c1C(=O)NCC1CCCO1)CCCC2)c1cccs1 (configuration not stated) | 21 | 54* | 6 | 22 | 19
COc1ccc(Oc2ccccc2C=O)cc1 | 20 | 51* | 4 | 3 | 20
O=C1C(C=NCCN2CCOCC2)=C(O)c2ccccc21 | -4 | -13 | 4 | -4 | 5
COc1cccc(C(=O)Nc2cccc(-c3nnc(-c4ccco4)o3)c2)c1 | 1 | -1 | 0 | 56* | 12
S=c1[nH]nc(CSCc2ccccc2Cl)n1-c1ccccc1 | 0 | -22 | 2 | 27 | 14
O=C1C2CCCCC2C(=O)N1c1ccc(NC2CCCCC2)c([N+](=O)[O-])c1 (configuration not stated) | -4 | -21 | -2 | 61* | 6
CC(C)(C)c1ccc(/C=N/NC(=S)NCc2ccccc2)cc1 | -8 | -9 | 4 | -16 | 7
CCN1CCN(C2=CC3=CC(=C(C#N)C#N)CCC3CC2)CC1 (configuration not stated) | 15 | 6 | 10 | 61* | 17
O=C(O)c1ccc(CSc2nnc(-c3ccncc3)n2CC2CCCO2)cc1 (configuration not stated) | 1 | 16 | -3 | 17 | 11
COc1cc(NS(=O)(=O)c2ccc(NC(=S)NC(=O)c3ccco3)cc2)ncn1 | -5 | -2 | -4 | -14 | 2
COc1ccc(C2CC(c3c(-c4ccccc4)c4cc(Cl)ccc4[nH]c3=O)=NN2S(C)(=O)=O)cc1 (configuration not stated) | -1 | -3 | -4 | -58 | 12
Cc1ccc(-n2c(C)cc(C(=O)CSc3nncs3)c2C)cc1 | 56* | 21 | 7 | 25 | -5
COc1ccc(CNc2nc(-c3cccnc3)nn2S(C)(=O)=O)cc1 | 1 | 3 | 1 | 17 | 8
O=C(Nc1ccccc1)c1cccc(-c2nnc(-c3ccccc3)o2)c1 | -1 | -4 | -3 | -7 | 4
O=C1c2ccccc2C(=O)N1CCN1CCCCC1 | 31 | 51* | 1 | 13 | 25
O=C(Oc1ccc2c(c1)OCO2)C12CC3CC(CC(C3)C1)C2 | 9 | -6 | -2 | 66* | -5
O=C(NCc1cccnc1)c1ccccc1CCc1ccccc1 | 0 | 2 | -1 | 50* | 8
Cc1cc2c3c(c1)C1(C(=O)N3C(C)(C)CC2C)C(C#N)=C(N)OC2=C1C(=O)CC(C)(C)C2 (configuration not stated) | -4 | -13 | -1 | -11 | 9
CC1(C)CC(=O)C(C=Nc2ccccc2C(=O)O)=C(O)C1 | 0 | 12 | 1 | -52 | 13
CCC(=O)Nc1cc(C(C)C)c(O)cc1C | 18 | 83* | 6 | 9 | 18
CC(C)(C)NC(=O)c1cc([N+](=O)[O-])ccc1N1CCCCC1 | 73* | 63* | 6 | 17 | 3
COc1cc(=O)n2c(n1)SCCC2 | 2 | -22 | 2 | -2 | 16
CCOC(=O)CC(NC(=O)CCc1c(C)nc2nc(C)nn2c1C)c1ccc(OC(C)C)cc1 (configuration not stated) | -2 | -18 | -5 | 23 | 5
SMILES | Thrombin inh | KLK5 inh | FXIa inh | m-calpain inh | FXIIa inh
Cn1c(NCc2ccco2)nc2c1c(=O)n(Cc1ccc(Br)cc1)c(=O)n2C | 1 | 0 | -1 | 71* | -7
Cc1ccccc1C(=O)NNC(=O)C(=O)N1CCCCC1 | -8 | -12 | -11 | 20 | -1
C/C(Cc1ccccc1)=N\NC(=O)CNC(=O)c1ccc(Cl)cc1Cl | 4 | 78* | 12 | 15 | 86*
CN(C)S(=O)(=O)N1CCN(c2ccc([N+](=O)[O-])c(NC3CC3)c2)CC1 | -8 | -1 | -4 | 9 | 4
CSc1nc2n(n1)C(c1cccc(F)c1)C(C(=O)Nc1ccc(C)cc1C)=C(C)N2 (configuration not stated) | 4 | -10 | -5 | 6 | -2
O=C(c1ccc(Cl)cc1Cl)N1CCC(c2nc3c(nnn3Cc3ccco3)c(=O)[nH]2)CC1 | -2 | -10 | -6 | 70* | 6
COc1ccc(C(=O)COC(=O)CCN=C2NS(=O)(=O)c3ccccc32)cc1OC | -1 | 5 | -2 | 3 | 13
Cn1c(N)c(C(=O)COC(=O)c2ncc(Cl)c(Cl)c2Cl)c(=O)n(C)c1=O | -13 | 3 | -2 | 62* | 6
COc1ccccc1C(=O)Nc1ccc(S(=O)(=O)NC2=NCCCCC2)cc1 | 13 | 52* | 26 | 32 | 25
Cc1ccc(Sc2cc(Cl)nc(N)n2)cc1 | 23 | 77* | 10 | 5 | 20
CNC(=S)N/N=C/c1c(C)nn(-c2ccc(F)cc2)c1Cl | -2 | -2 | -6 | 3 | 11
Cc1occc1C(=O)NNC(=O)c1ccccc1Br | 8 | 46* | 16 | 21 | 21
COc1cccc(C(=O)NCCC2=CCCCC2)c1OC | -3 | 2 | 0 | 0 | 10
Cc1csc2nc(CSc3nc4ccccc4o3)c(Br)n12 | -7 | 0 | -3 | 3 | -1
CCN1CCN(c2ncc3c(n2)CC(c2ccc(OC)c(OC)c2)CC3=O)CC1 (configuration not stated) | -4 | 6 | -2 | -18 | -2
Cn1ncc(Oc2ccc([N+](=O)[O-])cc2)c(Cl)c1=O | -1 | 71* | 25 | 8 | 42*
Cc1ccc(NC(=O)c2ccc(OC(=O)COc3cccc(Cl)c3)cc2)cc1 | 77* | -15 | 7 | 12 | 8
CCC(=O)N1CCc2cc(S(=O)(=O)N3CCc4ccccc4C3)ccc21 | -7 | -12 | -7 | 54* | -1
CC(C)C(NS(=O)(=O)c1cccc2nsnc12)C(=O)NCCC1=CCCCC1 (configuration not stated) | -4 | -17 | 5 | -3 | 8
N#Cc1nc(-c2ccco2)oc1NCCCn1ccnc1 | -2 | -10 | -3 | -177 | 13
CC(C)n1nc(C(=O)OCC(=O)c2c[nH]c3ccccc23)c2ccccc2c1=O | 2 | -13 | -4 | 46 | 16
COc1ccccc1C(=O)Nc1ccc(S(=O)(=O)Nc2onc(C)c2C)cc1 | -9 | 1 | -1 | -17 | 5
Cc1occc1C(=O)NNC(=O)c1ccccc1C(=O)O | -5 | -7 | -6 | 7 | 0
CCN(CC)C(=O)c1sc(NC(=O)c2cccs2)c(C#N)c1C | -10 | 5 | 2 | 7 | 9
COc1cc(CC(=O)Nc2cccc(C(F)(F)F)c2)cc(OC)c1OC | 0 | -3 | 5 | 14 | 6
O=C(Oc1cc2oc(=O)c3c(c2cc1Cl)CCCC3)c1ccco1 | -1 | -10 | -3 | -492 | 7
Cc1cc(=O)n2c(n1)SCOC2 | 5 | 35 | 21 | 8 | 43*
CCc1cc2c(=O)c(-c3nc(C)cs3)c(CCCC(=O)O)oc2cc1O | 2 | 4 | 1 | -12 | 10
Cc1noc(C)c1COC(=O)CNC(=O)c1cccc(F)c1 | -3 | -1 | -2 | 59* | 12

Screens: PubChem, several laboratories
